According to ChEMBL document CHEMBL1140079, “Discovery of orally bioavailable cathepsin S inhibitors for the reversal of neuropathic pain” (J Med Chem, 2008):
Active and inactive are the calls of the source.

Experiments:
Cathepsin S = Cathepsin S (Homo sapiens, UniProt P25774); test: Inhibition of human recombinant cathepsin S by fluorescence assay
In short: (§1)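 Recombinant human enzymes in a fluorescence assay; substrate Z-Phe-Arg-MCA for cathepsins K and L, Z-Leu-Leu-Arg-MCA for cathepsin S. Means of two experiments, each run in duplicate; individual points within a 2-fold range of each other.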

Cathepsin K = molecular target: T1, Cathepsin K (Homo sapiens, UniProt P43235); test: Inhibition of human recombinant cathepsin K by fluorescence assay; in short: as §1
T1 sequence (P43235 whole entry): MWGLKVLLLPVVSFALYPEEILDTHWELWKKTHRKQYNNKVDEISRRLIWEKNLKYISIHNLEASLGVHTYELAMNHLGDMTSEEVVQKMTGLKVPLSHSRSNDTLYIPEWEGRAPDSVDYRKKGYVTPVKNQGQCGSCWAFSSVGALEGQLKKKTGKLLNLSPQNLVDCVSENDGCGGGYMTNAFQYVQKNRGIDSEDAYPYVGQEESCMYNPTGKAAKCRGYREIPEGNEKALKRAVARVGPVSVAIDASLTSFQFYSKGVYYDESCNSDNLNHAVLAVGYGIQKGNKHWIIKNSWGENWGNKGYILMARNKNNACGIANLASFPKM

Procathepsin L = Procathepsin L (Homo sapiens, UniProt P07711); test: Inhibition of human recombinant cathepsin L by fluorescence assay; in short: as §1
Chain of Procathepsin L (P07711 whole entry): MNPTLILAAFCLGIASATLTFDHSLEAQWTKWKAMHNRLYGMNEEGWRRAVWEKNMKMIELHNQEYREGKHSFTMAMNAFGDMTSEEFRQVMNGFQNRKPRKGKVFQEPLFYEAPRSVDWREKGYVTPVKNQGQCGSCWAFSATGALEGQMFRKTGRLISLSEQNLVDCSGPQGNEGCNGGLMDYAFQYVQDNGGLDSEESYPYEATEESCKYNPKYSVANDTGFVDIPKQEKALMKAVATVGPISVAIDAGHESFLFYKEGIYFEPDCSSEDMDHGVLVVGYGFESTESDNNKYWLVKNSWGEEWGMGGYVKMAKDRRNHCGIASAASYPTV

Homo sapiens [1] = species on record: Homo sapiens; test: Selectivity for human recombinant cathepsin S over human cathepsin B
Homo sapiens [2] = species on record: Homo sapiens; test: Selectivity for human recombinant cathepsin S over human cathepsin C
Homo sapiens [3] = species on record: Homo sapiens; test: Selectivity for human recombinant cathepsin S over human cathepsin X
Dipeptidyl peptidase 1 = Dipeptidyl peptidase 1 (Homo sapiens, UniProt P53634); test: Inhibition of human cathepsin C
Chain of Dipeptidyl peptidase 1 (P53634 25-134 limits assumed): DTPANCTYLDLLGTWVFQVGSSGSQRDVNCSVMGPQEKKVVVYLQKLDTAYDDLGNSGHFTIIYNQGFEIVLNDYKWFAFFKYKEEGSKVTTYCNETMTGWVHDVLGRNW
Chain of Dipeptidyl peptidase 1 (P53634 231-394 limits assumed): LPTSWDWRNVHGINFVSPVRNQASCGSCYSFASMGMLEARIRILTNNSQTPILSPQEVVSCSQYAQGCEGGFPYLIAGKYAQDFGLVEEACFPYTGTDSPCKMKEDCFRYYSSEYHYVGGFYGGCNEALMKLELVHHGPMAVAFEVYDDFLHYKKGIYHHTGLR
Chain of Dipeptidyl peptidase 1 (P53634 395-463 limits assumed): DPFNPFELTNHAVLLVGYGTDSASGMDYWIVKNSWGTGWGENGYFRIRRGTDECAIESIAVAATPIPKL

Pro-cathepsin H = molecular target: T2, Pro-cathepsin H (Homo sapiens, UniProt P09668); test: Inhibition of human cathepsin H
T2 sequence (P09668 whole entry): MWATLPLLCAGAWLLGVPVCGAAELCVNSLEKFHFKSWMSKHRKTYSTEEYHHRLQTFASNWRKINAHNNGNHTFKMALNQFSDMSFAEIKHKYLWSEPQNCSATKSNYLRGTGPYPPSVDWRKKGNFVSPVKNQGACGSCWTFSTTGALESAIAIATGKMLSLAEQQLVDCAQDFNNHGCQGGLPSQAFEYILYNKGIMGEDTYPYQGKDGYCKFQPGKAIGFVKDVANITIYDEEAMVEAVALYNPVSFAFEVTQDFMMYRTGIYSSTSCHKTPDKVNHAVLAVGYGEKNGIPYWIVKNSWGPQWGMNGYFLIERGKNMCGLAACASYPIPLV

[4] = Inhibition of human cathepsin X
[5] = molecular target: Cathepsin S (Mus musculus) (UniProt O70370); test: Inhibition of cathepsin S-mediated proteolytic cleavage of MHC2 associated invariant chain in mouse splenocytes assessed as induction of accumulation of lip10; format: cell-based
[6] = Plasma clearance in Sprague-Dawley rat at 1 mg/kg, iv and 3 mg/kg, po by LC/MS analysis; format: ADME, organism-based
In short: (§2)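 Male Sprague-Dawley rats dosed orally at 3 mg/kg as a suspension and intravenously at 1 mg/kg as a bolus. Plasma levels quantified by LC/MS. Oral AUC and Cmax dose-normalized to 1 mg/kg. Means ± SD of three individual experiments.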

[7] = Bioavailability in Sprague-Dawley rat at 1 mg/kg, iv and 3 mg/kg, po by LC/MS analysis; format: ADME, organism-based; details: in vivo; in short: as §2
[8] = Cmax in Sprague-Dawley rat at 3 mg/kg, po by LC/MS analysis; format: ADME, organism-based; design: dose 3 mg/kg, route oral; details: in vivo; in short: as §2
[9] = Volume of distribution in Sprague-Dawley rat at 1 mg/kg, iv and 3 mg/kg, po by LC/MS analysis; format: ADME, organism-based; details: in vivo; in short: as §2
[10] = Inhibition of rat cathepsin S glycine 137 mutant by fluorescence assay
In short: (§3)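 Recombinant rat cathepsins K, L, S (137Gly and 137Cys forms) and mouse cathepsin S in a fluorescence assay. Substrates: Z-Phe-Arg-MCA for K and L, Z-Leu-Leu-Arg-MCA for S. IC50 reported as means ± SD of three experiments.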

[11] = Inhibition of rat cathepsin S cysteine 137 mutant by fluorescence assay; in short: as §3
Rattus norvegicus [12] = species on record: Rattus norvegicus; test: Selectivity for rat cathepsin S glycine 137 mutant over rat cathepsin K
In short: (§4)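 Recombinant rat cathepsins in a fluorescence assay with MCA substrates: Z-Leu-Leu-Arg-MCA for cathepsin S (137Gly form), Z-Phe-Arg-MCA for K and L, and Z-Arg-Arg-MCA for B. IC50 values were taken as means ± SD of three experiments, and selectivity was compared from the IC50 values against the S enzyme and each other cathepsin.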

Rattus norvegicus [13] = species on record: Rattus norvegicus; test: Selectivity for rat cathepsin S glycine 137 mutant over rat cathepsin L; in short: as §4
Rattus norvegicus [14] = species on record: Rattus norvegicus; test: Selectivity for rat cathepsin S glycine 137 mutant over rat cathepsin B; in short: as §4
Rattus norvegicus [15] = species on record: Rattus norvegicus; test: Reversal of neuropathic mechanical hyperalgesia in Wistar rat sciatic nerve ligation model with cathepsin S glycine 137 mutation; format: functional, organism-based
In short: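 Partial sciatic nerve ligation in Wistar rats genotyped as 137Gly cathepsin S, with established mechanical hyperalgesia. Oral dosing in 0.5% methylcellulose/water; repeat regimen twice daily for 5 days, paw withdrawal thresholds 3 h post-dose. 6 animals/group; % reversal of hyperalgesia, mean ± SEM; ANOVA with Tukey's HSD versus vehicle.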

Cytochrome P450 1A2 = molecular target: T3, Cytochrome P450 1A2 (Homo sapiens, UniProt P05177); test: Inhibition of CYP1A2 at 10 uM; format: ADME
T3 sequence (P05177 whole entry): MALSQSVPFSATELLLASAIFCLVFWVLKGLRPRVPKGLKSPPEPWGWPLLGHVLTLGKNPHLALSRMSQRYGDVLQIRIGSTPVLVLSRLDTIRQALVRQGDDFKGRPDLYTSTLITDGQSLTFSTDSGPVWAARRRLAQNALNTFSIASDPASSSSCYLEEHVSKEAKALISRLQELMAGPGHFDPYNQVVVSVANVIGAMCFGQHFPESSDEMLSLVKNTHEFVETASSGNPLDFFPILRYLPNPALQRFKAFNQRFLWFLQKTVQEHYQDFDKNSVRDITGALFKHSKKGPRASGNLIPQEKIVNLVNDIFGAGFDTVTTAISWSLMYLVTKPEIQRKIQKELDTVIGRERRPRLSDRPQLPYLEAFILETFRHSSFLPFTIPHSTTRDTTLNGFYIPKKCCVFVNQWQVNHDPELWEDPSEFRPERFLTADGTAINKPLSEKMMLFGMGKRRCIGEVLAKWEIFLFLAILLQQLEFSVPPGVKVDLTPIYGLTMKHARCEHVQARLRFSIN
In short: (§5)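 Tested against a panel of cytochrome P450 enzymes at a maximum concentration of 10 µM.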

Cytochrome P450 2C19 = Cytochrome P450 2C19 (Homo sapiens, UniProt P33261); test: Inhibition of CYP2C19 at 10 uM; format: ADME; in short: as §5
Chain of Cytochrome P450 2C19 (P33261 whole entry): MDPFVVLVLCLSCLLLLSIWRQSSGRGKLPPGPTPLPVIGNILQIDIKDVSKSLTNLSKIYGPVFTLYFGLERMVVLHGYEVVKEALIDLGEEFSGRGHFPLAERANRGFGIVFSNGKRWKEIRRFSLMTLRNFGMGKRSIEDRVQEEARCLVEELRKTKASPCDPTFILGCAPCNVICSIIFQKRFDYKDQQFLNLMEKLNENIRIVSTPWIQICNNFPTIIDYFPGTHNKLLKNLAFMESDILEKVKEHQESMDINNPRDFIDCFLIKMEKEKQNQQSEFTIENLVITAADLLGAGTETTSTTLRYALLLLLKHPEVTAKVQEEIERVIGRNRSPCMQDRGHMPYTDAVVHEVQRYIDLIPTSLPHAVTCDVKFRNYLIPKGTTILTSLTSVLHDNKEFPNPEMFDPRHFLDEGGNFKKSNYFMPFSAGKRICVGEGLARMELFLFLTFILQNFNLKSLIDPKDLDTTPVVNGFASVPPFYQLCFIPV

Cytochrome P450 2D6 = Cytochrome P450 2D6 (Homo sapiens, UniProt P10635); test: Inhibition of CYP2D6 at 10 uM; format: ADME; in short: as §5
Chain of Cytochrome P450 2D6 (P10635 whole entry): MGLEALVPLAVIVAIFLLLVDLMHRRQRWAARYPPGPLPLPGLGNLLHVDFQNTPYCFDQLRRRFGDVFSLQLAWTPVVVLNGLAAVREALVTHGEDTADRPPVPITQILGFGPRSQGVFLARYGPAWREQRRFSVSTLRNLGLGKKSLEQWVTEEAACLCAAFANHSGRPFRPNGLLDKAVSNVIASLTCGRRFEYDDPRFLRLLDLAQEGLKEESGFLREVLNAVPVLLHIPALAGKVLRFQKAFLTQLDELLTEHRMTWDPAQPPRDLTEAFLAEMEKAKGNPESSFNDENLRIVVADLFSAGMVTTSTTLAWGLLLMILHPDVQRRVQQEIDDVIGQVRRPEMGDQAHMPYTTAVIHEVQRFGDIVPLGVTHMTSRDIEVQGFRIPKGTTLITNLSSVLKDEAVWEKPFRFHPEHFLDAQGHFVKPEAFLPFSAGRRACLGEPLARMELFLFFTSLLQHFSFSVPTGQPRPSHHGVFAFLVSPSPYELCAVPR

[16] = Genotoxicity in liver S9 fraction by Ames test; format: toxicity, subcellular
In short: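 Standard Ames test run with liver S9 enzyme.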

[17] = molecular target: Cathepsin S (Mus musculus) (UniProt O70370); test: Inhibition of cathepsin S-mediated proteolytic cleavage of MHC2 associated invariant chain in mouse splenocytes assessed as induction of accumulation of lip10 at 1 µM

Chain of Cathepsin S (P25774 whole entry): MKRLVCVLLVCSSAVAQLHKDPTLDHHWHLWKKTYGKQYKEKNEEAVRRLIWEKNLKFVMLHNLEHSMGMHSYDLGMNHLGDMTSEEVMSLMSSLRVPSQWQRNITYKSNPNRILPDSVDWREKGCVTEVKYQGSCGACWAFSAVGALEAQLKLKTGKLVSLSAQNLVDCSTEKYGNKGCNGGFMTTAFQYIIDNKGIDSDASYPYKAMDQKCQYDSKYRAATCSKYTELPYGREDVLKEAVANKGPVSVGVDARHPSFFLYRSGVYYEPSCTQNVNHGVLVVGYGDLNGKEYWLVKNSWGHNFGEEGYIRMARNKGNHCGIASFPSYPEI

Work on CC(=O)N1CCN(c2ccc(OCc3cc4cnc(C#N)nc4n3CCC3CCC(F)(F)CC3)cc2)CC1 yielded an IC50 (Cathepsin S) of 0.01 µM, a Ki (Cathepsin S) of 0.004 µM and an IC50 (Cathepsin K) of 5.4 µM. It also gave an IC50 (Procathepsin L) of 6.2 µM, an Activity (Homo sapiens [1]) of over 100 and an Activity (Homo sapiens [2]) of over 100. It also gave an Activity (Homo sapiens [3]) of over 100, a Ki (Dipeptidyl peptidase 1) of over 10 µM and a Ki (Pro-cathepsin H) of over 10 µM. The Ki [4] was 0.65 µM, the Activity [5] was “Dose-dependent effect” and the clearance [6] was 51.7 mL/min/kg. The bioavailability [7] was 21%, the Cmax [8] was 37 nM and the Vd [9] was 3.7 L/kg. It also gave an IC50 [10] of 0.028 µM, an IC50 [11] of over 10 µM and an Activity (Rattus norvegicus [12]) of over 100. The Activity (Rattus norvegicus [13]) was over 100, the Activity (Rattus norvegicus [14]) was over 100 and the Activity (Rattus norvegicus [15]) was “Dose-dependent effect”. For the same compound, the Activity (Cytochrome P450 1A2) was “Not Active”, the Activity (Cytochrome P450 2C19) was “Not Active” and the Activity (Cytochrome P450 2D6) was “Not Active”. The Activity [16] was “Non-toxic” and the Activity [17] was “Active”.
